Rows were chosen to be rich in hits. Some 0.7% of all compounds tested hit in one or more screens of this group.
proCasp7 act: counter-screen for procaspase-3 activators: activators of human procaspase-7 | recombinant procaspase-7, Ac-DEVD-pNA absorbance 405 nm; D23A/D198A/D206A triple mutant, cannot self-cleave; scale: DMSO 0, 5 µM enzyme 100 | P55210 | 0.093% of 330,000 active | AID 463210 | activation, % at 8.5 µM;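 active = percent activation above the screen-wide mean plus 3 SD, cut at about 25% in these data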
Target sequence (P55210 whole entry D23A/D198A/D206A): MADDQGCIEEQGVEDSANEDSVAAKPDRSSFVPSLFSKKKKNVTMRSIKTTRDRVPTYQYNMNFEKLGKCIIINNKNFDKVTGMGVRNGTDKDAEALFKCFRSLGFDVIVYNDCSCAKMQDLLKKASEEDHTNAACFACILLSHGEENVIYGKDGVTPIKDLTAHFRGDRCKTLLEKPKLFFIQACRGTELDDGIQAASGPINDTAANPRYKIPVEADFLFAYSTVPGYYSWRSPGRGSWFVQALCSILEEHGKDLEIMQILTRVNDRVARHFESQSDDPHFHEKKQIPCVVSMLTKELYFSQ
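Test system: Procaspase-7 triple mutant (PC-7 D3A). Also added: Ac-DEVD-pNA substrate, 400 µM as added. Schedule: 1 h enzyme–compound preincubation and 2 h substrate reaction, both 25 °C. Signal: p-Nitroaniline absorbance at 405 nm, read at 0 and 120 min. Control set: low DMSO alone, high DMSO plus 5 µM PC-7.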
proCasp3 act: activators of human procaspase-3 | recombinant procaspase-3 D3A, Ac-DEVD-pNA absorbance 405 nm | activation, % at 8.5 µM | 0.11% of 330,000 active;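 active = activation above the mean of all tested compounds plus 3 SD, cut at about 21% in these data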
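System: Procaspase-3 D3A mutant. Medium: Zinc-free 300 mM NaCl, 50 mM HEPES, 0.01% Triton X-100. Schedule: 1 h preincubation plus 2 h reaction at 25 °C. Measured by: 405 nm absorbance of p-nitroaniline, reads at 0 and 120 min. Read-out: percent activation relative to control range.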
FXN GAA850 act: frataxin GAA850 promoter activation; activation, % at 6 µM; 0.56% of 360,000 active; HEK293 lucGAA850 FXN promoter luciferase reporter, 24 h; percent of 10 µM SAHA response; AID 540364;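 active = activation above the average of all compounds screened plus 3 SD, cutoff fixed separately per campaign, cut at about 7.5% in these data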
GAA30 FXN cntr: activates GAA30 frataxin promoter, counter-screen for GAA850 activators; 66% of 1,900 active; activation, % at 6 µM; shares compounds with FXN GAA850 act; HEK293 lucGAA30 FXN promoter luciferase, 24 h; DMSO = 0%, 5 µM ipriflavone = 100%; AID 588350;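 active = mean activation above the mean of solvent-only control wells plus 3 SD, cut at about 22% in these data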;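 note: counterscreen of GAA850 promoter hits where activity marks nonselective or luminescence artifacts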
FXN GAA850 conf: confirmation of GAA850 frataxin (FXN) promoter activators; AID 588351; HEK293 lucGAA850 FXN promoter luciferase reporter, 24 h; 100% = activation by SAHA; 86% of 1,900 active; shares compounds with FXN GAA850 act; activation, % at 6 µM;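 active = mean activation above a set limit taken from the primary screen, cut at about 8% in these data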
A number is an active result; i = inactive; nt = no result given.

SMILES	proCasp7 act	proCasp3 act	FXN GAA850 act	GAA30 FXN cntr	FXN GAA850 conf
CCOC(=O)C1=C(COC(=O)C(CC)Oc2ccccc2)NC(=O)NC1C (stereo unspecified)	i	i	i	nt	nt
COc1ccc(CC(=O)N/N=C(\C)c2cccs2)cc1	i	i	i	nt	nt
Cc1nc2ccc(NC(=O)c3ccccc3)cc2c(=O)n1Cc1ccc(F)cc1	nt	nt	i	nt	nt
CCOC(=O)c1cnc2c(ccc3ccccc32)c1NCCO	i	i	i	nt	nt
COc1ccc(CNC(=O)CN(C(=O)CCC(=O)Nc2nccs2)c2ccc(C)cc2)cc1	i	i	i	nt	nt
COC(CNc1ncnc2sc(-c3ccccc3)cc12)OC	i	i	i	nt	nt
CCCNC(=O)COc1coc(CN2CCN(c3ccc(F)cc3)CC2)cc1=O	i	i	i	nt	nt
COc1cc(CCC(=O)NNC(=O)c2ccc(C)cc2)cc(OC)c1OC	i	i	i	nt	nt
Fc1ccc(COc2ccccc2C(=S)N2CCCC2)cc1	i	i	i	nt	nt
Cn1cc(Cl)c(C(=O)OCC(=O)Nc2ccc(S(N)(=O)=O)cc2)n1	nt	nt	i	nt	nt
CCC(C(N)=O)N1C(=O)C2C3CCC(C3)C2C1=O (stereo unspecified)	nt	nt	i	nt	nt
COc1ccc(S(=O)(=O)N2CCCC2)cc1OC	i	i	i	nt	nt
CCOC(=O)c1sc(Nc2nc3c(F)cccc3s2)cc1C	i	i	11	106	42
Cc1cccc(-c2nc(CN3CCCC(C(=O)NC4CCCC4)C3)c(C)o2)c1 (stereo unspecified)	i	i	8.0	i	i
O=c1oc(-c2cccs2)nc2sc3c(c12)CCCC3	i	i	i	nt	nt
c1ccc2nc(-c3ccc(N4CCOCC4)cc3)ccc2c1	i	i	i	nt	nt
Cc1ccc(S(=O)(=O)N2CCN(S(=O)(=O)c3ccc(C)cc3)C2c2ccccc2)cc1	i	i	8.3	i	i
C=CCn1c2ccccc2c(=O)c2cc(C#CC[C@@H](C)O)ccc21	i	i	11	127	44
CC(O)CNc1ncnc2cc(-c3ccc(F)cc3)sc12 (stereo unspecified)	i	i	10	75	30
CC(C)(C)OC(=O)N[C@@H](C(=O)OC(C)(C)C)c1ccc2c(c1)OCO2	i	i	i	nt	nt
CCCCC[C@H](O)/C=C/[C@@H]1[C@@H](C/C=C\CCCC(=O)OC)[C@@H](O)C[C@H]1O	i	i	i	nt	nt
CCCCCOC(=O)Nc1nnc(CCCCC)s1	i	i	i	nt	nt
c1ccc2nc(-c3ccc4c(c3)OCO4)ccc2c1	i	i	i	nt	nt
C=CCn1c(=O)c(C(=O)Nc2ccccc2S(N)(=O)=O)c(O)c2ccccc21	i	i	i	nt	nt
CN(/N=C/c1cccnc1)c1cnc2ccccc2n1	i	i	9.3	132	34
SMILES	proCasp7 act	proCasp3 act	FXN GAA850 act	GAA30 FXN cntr	FXN GAA850 conf
N#C/C(=C/c1ccc(N2CCCCC2)o1)c1cccc(F)c1	i	i	15	106	41
C[C@H](NC(=O)c1[nH]cnc1C(=O)Nc1ccccc1F)c1ccccc1	nt	nt	i	nt	nt
O=C(COC(=O)c1cc(-c2ccccc2)nc2ccccc12)NC1CC1	i	i	i	nt	nt
CC(C)CC(=O)c1c[nH]c(C(=O)NCc2ccc(F)cc2)c1	i	i	i	nt	nt
COc1cc(OC)c(-c2nn3c(C4CCCCC4)nnc3s2)cc1OC	i	i	13	i	12
Fc1ccc(-c2ccc(Nc3cccc(F)c3)nn2)cc1	i	i	8.3	93	31
CC(=O)NC(=S)Nc1ccc(-c2nc3ccc(C)cc3s2)cc1	i	i	i	nt	nt
Cc1nnc(SCc2nc3ccccc3s2)n1-c1ccccc1	i	i	i	nt	nt
Cc1cc(=O)[nH]c(NCc2ccc(Cl)cc2)n1	i	i	i	nt	nt
COCCN1CCN(c2c(C)c(C)nc3cc(-c4cccc(OC)c4)nn23)CC1	i	i	10	72	20
Cn1/c(=N/N=C/c2ccccn2)sc2ccccc21	nt	nt	10	114	35
O=C1C(=O)N(C/C=C/c2ccccc2)c2ccccc21	i	i	i	nt	nt
CCCCN1C(=O)C(O)(c2ccccc2)c2cc(Br)ccc21 (stereo unspecified)	i	i	8.1	i	14
Cc1ccc(N(C(=O)c2csnn2)C(C(=O)NC2CCCCC2)c2cccnc2)c(C)c1 (stereo unspecified)	i	i	i	nt	nt
O=c1c2ccccc2oc2ccc(NCCCN3CCOCC3)cc12	i	i	i	nt	nt

From PubChem
